Converted amounts (≈) assume the structure as drawn.
Legend:
[1] = Inhibition of Saccharomyces cerevisiae alpha-glucosidase using PNPG as substrate incubated for 10 mins by spectrophotometric method
[2] = biological target: T1, Tissue alpha-L-fucosidase (Bos taurus, UniProt Q2KIM0); experiment: Inhibition of bovine kidney alpha-fucosidase using […] as substrate incubated for 10 mins by spectrophotometric method
T1 sequence (Q2KIM0 whole entry): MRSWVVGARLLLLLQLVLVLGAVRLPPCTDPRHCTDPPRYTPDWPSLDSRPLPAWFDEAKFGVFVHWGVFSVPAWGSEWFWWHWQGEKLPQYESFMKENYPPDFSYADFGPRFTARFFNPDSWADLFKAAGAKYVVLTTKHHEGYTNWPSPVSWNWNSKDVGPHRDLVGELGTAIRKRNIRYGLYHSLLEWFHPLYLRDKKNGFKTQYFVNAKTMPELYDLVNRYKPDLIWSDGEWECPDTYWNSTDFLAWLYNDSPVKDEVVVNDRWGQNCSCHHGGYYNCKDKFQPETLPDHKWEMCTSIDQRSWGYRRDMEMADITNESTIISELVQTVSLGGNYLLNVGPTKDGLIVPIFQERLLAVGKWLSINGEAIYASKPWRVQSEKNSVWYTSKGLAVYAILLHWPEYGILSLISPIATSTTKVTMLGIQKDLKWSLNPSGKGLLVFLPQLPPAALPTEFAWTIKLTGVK

Alpha-mannosidase = biological target: T2, Alpha-mannosidase (Canavalia ensiformis, UniProt C0HJB3); experiment: Inhibition of jack bean alpha-mannosidase using […] as substrate incubated for 10 mins by spectrophotometric method
T2 sequence (C0HJB3 whole entry): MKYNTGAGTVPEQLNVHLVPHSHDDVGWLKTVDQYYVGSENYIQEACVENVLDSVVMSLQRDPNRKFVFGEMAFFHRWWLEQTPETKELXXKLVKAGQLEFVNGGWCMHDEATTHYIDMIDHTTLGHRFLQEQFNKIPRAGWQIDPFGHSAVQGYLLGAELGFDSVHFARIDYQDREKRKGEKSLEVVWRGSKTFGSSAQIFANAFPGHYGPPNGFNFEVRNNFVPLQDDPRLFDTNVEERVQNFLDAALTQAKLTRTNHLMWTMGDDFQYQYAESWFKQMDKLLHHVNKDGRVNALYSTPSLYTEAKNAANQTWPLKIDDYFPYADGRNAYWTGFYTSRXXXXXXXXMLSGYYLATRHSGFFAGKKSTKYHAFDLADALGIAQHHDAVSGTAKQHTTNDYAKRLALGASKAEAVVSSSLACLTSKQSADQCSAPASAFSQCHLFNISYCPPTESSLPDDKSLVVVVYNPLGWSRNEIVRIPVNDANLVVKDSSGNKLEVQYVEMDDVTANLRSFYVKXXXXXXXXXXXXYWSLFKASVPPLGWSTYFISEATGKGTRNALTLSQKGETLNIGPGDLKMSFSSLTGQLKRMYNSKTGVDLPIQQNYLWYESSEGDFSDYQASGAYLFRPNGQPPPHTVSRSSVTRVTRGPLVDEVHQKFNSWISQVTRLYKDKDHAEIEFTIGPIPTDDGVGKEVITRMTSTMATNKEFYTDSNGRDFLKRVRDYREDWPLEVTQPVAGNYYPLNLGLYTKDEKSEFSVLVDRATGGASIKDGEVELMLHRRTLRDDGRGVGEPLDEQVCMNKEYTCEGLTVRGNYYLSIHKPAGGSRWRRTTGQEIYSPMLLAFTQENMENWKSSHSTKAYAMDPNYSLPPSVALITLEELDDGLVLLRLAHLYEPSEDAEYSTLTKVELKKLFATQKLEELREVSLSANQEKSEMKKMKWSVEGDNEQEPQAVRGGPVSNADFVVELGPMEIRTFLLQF

[3] = Thermodynamic solubility of compound in phosphate buffer at 1 mg/ml at pH 7.4 after 24 hrs by HPLC analysis; format: physicochemical; settings: read-out: Therm_solubility
Method in brief: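 1 mg compound incubated in 1 mL phosphate buffer saline (pH 7.4) for 24 h with vortexing at 500 rpm. Samples were then centrifuged and the supernatant injected into HPLC to quantify dissolved compound.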

[4] = Stability in mouse liver microsomes assessed as CYP450-mediated drug degradation by measuring proportion of compound metabolised at 1 uM up to 60 mins in presence of NADPH by LC-MS/MS analysis; format: ADME; settings: read-out: Drug degradation
Method in brief: (§1)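 Liver microsomes (1.0 mg protein/mL) were incubated with compound at 1 μM; reactions were started with 1 mM NADPH. No-NADPH incubations (0 and 60 min) served as stability controls. Reactions were stopped at 0, 5, 15, 30 and 60 min with ice-cold acetonitrile containing internal standard, then centrifuged. Parent loss was tracked by LC-MS/MS.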

[5] = Stability in rat liver microsomes assessed as CYP450-mediated drug degradation by measuring proportion of compound metabolised at 1 uM up to 60 mins in presence of NADPH by LC-MS/MS analysis; format: ADME; settings: read-out: Drug degradation; method in brief: as §1
[6] = Intrinsic clearance in human liver microsomes at 1 uM up to 60 mins in presence of NADPH by LC-MS/MS analysis; format: ADME, Microsome; settings: 1 h; method in brief: as §1
[7] = Clearance in mouse; format: ADME, organism-based; settings: in vivo
[8] = Clearance in rat; format: ADME; settings: in vivo
[9] = Clearance in human; format: ADME; method in brief: as §1
[10] = Protein binding in mouse plasma assessed as unbound fraction at 10 uM after 6 hrs by LC-MS/MS analysis; format: ADME, cell-free
Method in brief: (§2)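 Equilibrium dialysis: plasma with compound at 10 μM final on one side, 100 mM sodium phosphate pH 7.4 on the other. Equilibrated at 37 ± 1 °C for 6 h with shaking at 500 rpm. Both sides were sampled, proteins precipitated with organic solvent, and supernatants analysed by LC-MS/MS.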

[11] = Protein binding in rat plasma assessed as unbound fraction at 10 uM after 6 hrs by LC-MS/MS analysis; format: ADME, cell-free; method in brief: as §2
[12] = Protein binding in human plasma assessed as unbound fraction at 10 uM after 6 hrs by LC-MS/MS analysis; format: ADME, cell-free; method in brief: as §2
[13] = Protein binding in mouse plasma assessed as bound fraction at 10 uM after 6 hrs by LC-MS/MS analysis; format: ADME, cell-free; settings: read-out: PPB (converted); method in brief: as §2
[14] = Drug recovery in rat plasma at 10 uM after 6 hrs by LC-MS/MS analysis; format: ADME, cell-free; settings: read-out: Drug recovery; method in brief: as §2
[15] = Drug recovery in human plasma at 10 uM after 6 hrs by LC-MS/MS analysis; format: ADME, cell-free; settings: read-out: Drug recovery; method in brief: as §2
[16] = Cytotoxicity against rat BRIN-BD11 cells assessed as reduction in cell viability at >=10 uM after 24 hrs by MTT assay; format: cell-based; settings: brin-bd11, 24 h
Method in brief: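 BRIN-BD11 rat β-cells were seeded at 10^4 cells/well in RPMI and left overnight. They were exposed 24 h to compound at 100, 30, 10, 3, 1, 0.3 and 0.1 μM. MTT (5 mg/ml stock) was added for 90 min at 37 °C, formazan dissolved in DMSO, and absorbance read at 560 nm.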

Saccharomyces cerevisiae = experiment: Potency index, ratio of acarbose IC50 to test compound IC50 for inhibition of Saccharomyces cerevisiae alpha-glucosidase using PNPG as substrate incubated for 10 mins by spectrophotometric method

IC50 [1]: 560 nM
IC50 [2]: 30.4 µM
IC50 (Alpha-mannosidase): 41.2 µM
solubility thermodynamic at 24 h [3]: 0.1 µg/mL (≈ 0.238 µM)
metabolised at 1 h, 1 µM [4]: 99%
metabolised at 1 h, 1 µM [5]: 95.2%
CLint [6]: 54.8 µL/min/mg
clearance [7]: 60.3 mL/min/kg
clearance [8]: 35.2 mL/min/kg
clearance [9]: 15.1 mL/min/kg
fraction unbound at 6 h, 10 µM [10]: 0.0899
fraction unbound at 6 h, 10 µM [11]: 0.0156
fraction unbound at 6 h, 10 µM [12]: 0.107
fraction unbound at 6 h, 10 µM [13]: 0.0899
remaining at 6 h, 10 µM [14]: 1.95%
remaining at 6 h, 10 µM [15]: 56.7%
Ratio IC50 (Saccharomyces cerevisiae): 4
SMILES: CCOC(=O)c1ccc(-n2c(/C=C3\OC(=O)c4c3cc(C)[nH]c4=O)ccc2CO)cc1
Activity [16]: Toxic

From ChEMBL document CHEMBL4680156, “Discovery of novel pyrido-pyrrolidine hybrid compounds as alpha-glucosidase inhibitors and alternative agent for control of type 1 diabetes” (Eur J Med Chem, 2020)
